Several values for one entry are separate records, joined by “and”; a condition that tells them apart may be missing. Identical values can stand only once.
tested on: HEK-293T; assay: Multiplex assay against HEK293T; type: toxicity, cell-based; details: human, 12 h, 1 µM, compound concentration 1 uM
Summary of the method: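 On a CQ1 microscope at 37°C and 5% CO2, live cells were imaged after compound addition. They had been stained at seeding with Hoechst33342, BioTracker Green Microtubule Cytoskeleton Dye, MitoTracker Red and Annexin V Alexa Fluor 680. CellPathfinder machine-learning gating assigned cells to Hoechst high-intensity objects or normal cells, normal cells to healthy, pyknosed or fragmented nuclei, and pyknosed cells to mitotic or apoptotic. Tubulin, mitochondrial-mass and membrane-permeability phenotypes are per cents of healthy-nucleus cells.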

SMILES	Population Apoptotic (%)	Population Fragmented Nuclei (%)	Population Healthy Nuclei (%)	Population Hoechst High Intensity Objects (%)	Population Membrane Permeable-Phenotype (%)	Population Mitochondria Different-Phenotype (%)	Population Mitotic Cells (%)	Population Normal (%)	Population Pyknosed Nuclei (%)	Population Tubulin-Different-Phenotype (%)
CCOc1c2c(c(OCC)c3ncccc13)CN(c1ccc(CS(=O)(=O)NC(=O)Cc3ccccc3OC)cc1C)C2=O	33% and 35%	3% and 5%	81% and 82%	6% and 5%	0%	43% and 54%	66% and 64%	93% and 94%	14% and 12%	31% and 16%
COc1ccc2[nH]c(I)c(CCNC(C)=O)c2c1 [IODOMELATONIN]	42% and 59%	4% and 5%	80% and 84%	5% and 7%	1% and 0%	43% and 64%	57% and 40%	94% and 92%	14% and 10%	35% and 32%
OCCCNc1cc(-c2ccnc(Nc3cccc(Cl)c3)n2)ccn1	66% and 65%	9% and 8%	66% and 74%	14% and 11%	0%	82% and 88%	33% and 34%	85% and 88%	24% and 16%	75% and 57%

same assay, conditions: human, 12 h, 1 µM, compound concentration 1 uM

SMILES	Total Cell Count
CCOc1c2c(c(OCC)c3ncccc13)CN(c1ccc(CS(=O)(=O)NC(=O)Cc3ccccc3OC)cc1C)C2=O	356 and 355
COc1ccc2[nH]c(I)c(CCNC(C)=O)c2c1 [IODOMELATONIN]	388 and 400
OCCCNc1cc(-c2ccnc(Nc3cccc(Cl)c3)n2)ccn1	204 and 173

same assay, conditions: human, 12 h, 10 µM, compound concentration 10 uM

SMILES	Population Apoptotic (%)	Population Fragmented Nuclei (%)	Population Healthy Nuclei (%)	Population Hoechst High Intensity Objects (%)	Population Membrane Permeable-Phenotype (%)	Population Mitochondria Different-Phenotype (%)	Population Mitotic Cells (%)	Population Normal (%)	Population Pyknosed Nuclei (%)	Population Tubulin-Different-Phenotype (%)
CCOc1c2c(c(OCC)c3ncccc13)CN(c1ccc(CS(=O)(=O)NC(=O)Cc3ccccc3OC)cc1C)C2=O	45% and 53%	9% and 7%	78% and 76%	4% and 9%	0%	49% and 72%	54% and 46%	95% and 90%	12% and 16%	34% and 29%
COc1ccc2[nH]c(I)c(CCNC(C)=O)c2c1 [IODOMELATONIN]	38% and 46%	11% and 8%	77%	8% and 12%	0%	52% and 62%	61% and 53%	91% and 87%	10% and 14%	29% and 25%
OCCCNc1cc(-c2ccnc(Nc3cccc(Cl)c3)n2)ccn1	78% and 75%	14%	55% and 67%	30% and 41%	1% and 10%	83% and 85%	21% and 25%	69% and 58%	30% and 18%	80% and 72%

same assay, conditions: human, 12 h, 10 µM, compound concentration 10 uM

SMILES	Total Cell Count
CCOc1c2c(c(OCC)c3ncccc13)CN(c1ccc(CS(=O)(=O)NC(=O)Cc3ccccc3OC)cc1C)C2=O	367 and 362
COc1ccc2[nH]c(I)c(CCNC(C)=O)c2c1 [IODOMELATONIN]	445 and 316
OCCCNc1cc(-c2ccnc(Nc3cccc(Cl)c3)n2)ccn1	249 and 224

same assay, conditions: human, 24 h, 1 µM, compound concentration 1 uM

SMILES	Population Apoptotic (%)	Population Fragmented Nuclei (%)	Population Healthy Nuclei (%)	Population Hoechst High Intensity Objects (%)	Population Membrane Permeable-Phenotype (%)	Population Mitochondria Different-Phenotype (%)	Population Mitotic Cells (%)	Population Normal (%)	Population Pyknosed Nuclei (%)	Population Tubulin-Different-Phenotype (%)
CCOc1c2c(c(OCC)c3ncccc13)CN(c1ccc(CS(=O)(=O)NC(=O)Cc3ccccc3OC)cc1C)C2=O	35% and 27%	11% and 5%	73% and 85%	5% and 3%	0%	28% and 27%	64% and 72%	94% and 96%	14% and 8%	20% and 10%
COc1ccc2[nH]c(I)c(CCNC(C)=O)c2c1 [IODOMELATONIN]	38% and 44%	8% and 9%	80% and 78%	3% and 8%	1% and 0%	24% and 37%	61% and 55%	96% and 91%	11%	23% and 14%
OCCCNc1cc(-c2ccnc(Nc3cccc(Cl)c3)n2)ccn1	91% and 77%	10% and 13%	66% and 76%	14% and 15%	0%	80% and 86%	8% and 22%	85% and 84%	22% and 10%	61%

same assay, conditions: human, 24 h, 1 µM, compound concentration 1 uM

SMILES	Total Cell Count
CCOc1c2c(c(OCC)c3ncccc13)CN(c1ccc(CS(=O)(=O)NC(=O)Cc3ccccc3OC)cc1C)C2=O	462 and 473
COc1ccc2[nH]c(I)c(CCNC(C)=O)c2c1 [IODOMELATONIN]	511 and 497
OCCCNc1cc(-c2ccnc(Nc3cccc(Cl)c3)n2)ccn1	228 and 202

same assay, conditions: human, 24 h, 10 µM, compound concentration 10 uM

SMILES	Population Apoptotic (%)	Population Fragmented Nuclei (%)	Population Healthy Nuclei (%)	Population Hoechst High Intensity Objects (%)	Population Membrane Permeable-Phenotype (%)	Population Mitochondria Different-Phenotype (%)	Population Mitotic Cells (%)	Population Normal (%)	Population Pyknosed Nuclei (%)	Population Tubulin-Different-Phenotype (%)
CCOc1c2c(c(OCC)c3ncccc13)CN(c1ccc(CS(=O)(=O)NC(=O)Cc3ccccc3OC)cc1C)C2=O	18% and 32%	10% and 8%	75% and 82%	4% and 8%	0% and 1%	36% and 49%	81% and 67%	95% and 91%	14% and 9%	28% and 17%
COc1ccc2[nH]c(I)c(CCNC(C)=O)c2c1 [IODOMELATONIN]	32% and 40%	11% and 5%	77% and 81%	5% and 9%	1% and 0%	31% and 48%	67% and 59%	94% and 90%	10% and 12%	25% and 21%
OCCCNc1cc(-c2ccnc(Nc3cccc(Cl)c3)n2)ccn1	71% and 78%	16% and 15%	44% and 54%	41% and 45%	0% and 3%	85% and 91%	28% and 21%	58% and 54%	38% and 29%	88% and 82%

same assay, conditions: human, 24 h, 10 µM, compound concentration 10 uM

SMILES	Total Cell Count
CCOc1c2c(c(OCC)c3ncccc13)CN(c1ccc(CS(=O)(=O)NC(=O)Cc3ccccc3OC)cc1C)C2=O	446 and 481
COc1ccc2[nH]c(I)c(CCNC(C)=O)c2c1 [IODOMELATONIN]	568 and 360
OCCCNc1cc(-c2ccnc(Nc3cccc(Cl)c3)n2)ccn1	237 and 207

same assay, conditions: human, 48 h, 1 µM, compound concentration 1 uM

SMILES	Population Apoptotic (%)	Population Fragmented Nuclei (%)	Population Healthy Nuclei (%)	Population Hoechst High Intensity Objects (%)	Population Membrane Permeable-Phenotype (%)	Population Mitochondria Different-Phenotype (%)	Population Mitotic Cells (%)	Population Normal (%)	Population Pyknosed Nuclei (%)	Population Tubulin-Different-Phenotype (%)
CCOc1c2c(c(OCC)c3ncccc13)CN(c1ccc(CS(=O)(=O)NC(=O)Cc3ccccc3OC)cc1C)C2=O	29% and 33%	13% and 11%	79% and 83%	3% and 1%	0%	20% and 14%	70% and 66%	96% and 98%	6% and 5%	13% and 7%
COc1ccc2[nH]c(I)c(CCNC(C)=O)c2c1 [IODOMELATONIN]	26% and 31%	12%	79%	4% and 5%	1%	19% and 22%	73% and 68%	95% and 94%	7% and 8%	16% and 14%
OCCCNc1cc(-c2ccnc(Nc3cccc(Cl)c3)n2)ccn1	82% and 61%	12% and 17%	51% and 65%	18% and 21%	1% and 0%	88% and 84%	17% and 38%	81% and 78%	35% and 17%	68% and 59%

same assay, conditions: human, 48 h, 1 µM, compound concentration 1 uM

SMILES	Total Cell Count
CCOc1c2c(c(OCC)c3ncccc13)CN(c1ccc(CS(=O)(=O)NC(=O)Cc3ccccc3OC)cc1C)C2=O	822 and 770
COc1ccc2[nH]c(I)c(CCNC(C)=O)c2c1 [IODOMELATONIN]	770 and 622
OCCCNc1cc(-c2ccnc(Nc3cccc(Cl)c3)n2)ccn1	232 and 193

same assay, conditions: human, 48 h, 10 µM, compound concentration 10 uM

SMILES	Population Apoptotic (%)	Population Fragmented Nuclei (%)	Population Healthy Nuclei (%)	Population Hoechst High Intensity Objects (%)	Population Membrane Permeable-Phenotype (%)	Population Mitochondria Different-Phenotype (%)	Population Mitotic Cells (%)	Population Normal (%)	Population Pyknosed Nuclei (%)	Population Tubulin-Different-Phenotype (%)
CCOc1c2c(c(OCC)c3ncccc13)CN(c1ccc(CS(=O)(=O)NC(=O)Cc3ccccc3OC)cc1C)C2=O	41% and 33%	13% and 12%	78% and 81%	4% and 3%	1% and 0%	32% and 22%	58% and 66%	95% and 96%	8% and 6%	16% and 11%
COc1ccc2[nH]c(I)c(CCNC(C)=O)c2c1 [IODOMELATONIN]	23% and 25%	16% and 15%	77% and 75%	1% and 2%	1% and 0%	16% and 24%	76% and 74%	98% and 97%	5% and 9%	11% and 16%
OCCCNc1cc(-c2ccnc(Nc3cccc(Cl)c3)n2)ccn1	71% and 83%	16% and 25%	46%	57% and 56%	1% and 8%	78% and 85%	28% and 16%	42% and 43%	37% and 28%	76% and 79%

same assay, conditions: human, 48 h, 10 µM, compound concentration 10 uM

SMILES	Total Cell Count
CCOc1c2c(c(OCC)c3ncccc13)CN(c1ccc(CS(=O)(=O)NC(=O)Cc3ccccc3OC)cc1C)C2=O	631 and 724
COc1ccc2[nH]c(I)c(CCNC(C)=O)c2c1 [IODOMELATONIN]	860 and 613
OCCCNc1cc(-c2ccnc(Nc3cccc(Cl)c3)n2)ccn1	262 and 238

Reference: ChEMBL document CHEMBL5724801, “EUbOPEN Chemogenomics Library - Multiplex” (2024)
